From ChEMBL document CHEMBL1133729, “Design, synthesis, and structure-activity relationships of phthalimide-phenylpiperazines: a novel series of potent and selective alpha(1)(a)-adrenergic receptor antagonists” (J Med Chem, 2000)

Columns and labels:
[1] = biological target: T1, Serotonin 1 (5-HT1) receptor (Rattus norvegicus, UniProt P28564+P30940+P19327+P28565); assay: Binding affinity towards 5-hydroxytryptamine 1 receptor was determined in rat cerebral cortex using [3H]5-HT as radioligand; type: tissue-based
How it was run: (§1)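 Rat cerebral cortex membranes incubated with [3H]5-HT for 10 min at 37 °C in 50 mM Tris-HCl, 150 mM NaCl, 5 mM EDTA, pH 7.4. Nonspecific binding defined with 10 μM 5-HT. Filtration, then liquid scintillation counting. Ki derived from IC50 by Cheng–Prusoff; mean of three independent experiments.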

[2] = biological target: T2, 5-hydroxytryptamine receptor 1A (Homo sapiens, UniProt P08908); assay: Binding affinity towards recombinant human Compound at 1 uM was tested for the inhibition of radioligand [3H]8-OH-DPAT binding to recombinant human 5-hydroxytryptamine 1A receptor was determined using [3H]8-OH-DPAT as radioligand
T2 sequence (P08908 whole entry): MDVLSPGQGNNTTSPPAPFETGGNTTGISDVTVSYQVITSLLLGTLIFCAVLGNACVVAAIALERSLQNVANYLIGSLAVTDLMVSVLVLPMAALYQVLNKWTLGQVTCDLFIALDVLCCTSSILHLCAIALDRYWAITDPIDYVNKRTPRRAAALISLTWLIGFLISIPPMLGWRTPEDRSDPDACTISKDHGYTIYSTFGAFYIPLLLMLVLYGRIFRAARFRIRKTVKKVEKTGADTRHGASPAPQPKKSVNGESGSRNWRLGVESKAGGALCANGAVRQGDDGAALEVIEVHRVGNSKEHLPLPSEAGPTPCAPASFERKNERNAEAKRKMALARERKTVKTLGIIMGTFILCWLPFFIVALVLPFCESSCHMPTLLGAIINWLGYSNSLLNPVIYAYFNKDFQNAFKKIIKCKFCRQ
How it was run: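 Recombinant human 5-HT1A receptor expressed in CHO cell membranes. [3H]8-OH-DPAT binding for 60 min at 25 °C in Tris/NaCl/EDTA buffer, pH 7.4. Nonspecific binding defined with 10 μM metergoline. Percent inhibition measured at 1 μM test compound in duplicate; filtration and scintillation counting.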

[3] = biological target: T1, Serotonin 1 (5-HT1) receptor; assay: Binding affinity towards central 5-hydroxytryptamine 1 receptor was determined in rat cerebral cortex using [3H]5-HT as radioligand; type: tissue-based; how it was run: as §1
[4] = biological target: T2, 5-hydroxytryptamine receptor 1A; assay: Binding affinity towards recombinant human 5-hydroxytryptamine 1A receptor was determined using [3H]8-OH-DPAT as radioligand
How it was run: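 Human 5-HT1A receptor expressed in CHO cells, membranes used. [3H]8-OH-DPAT, 60 min at 25 °C in Tris-HCl/NaCl/EDTA buffer, pH 7.4. Metergoline (10 μM) gave nonspecific binding. Filtered, scintillation counted. Ki from IC50 (nonlinear regression) by Cheng–Prusoff, mean ± SEM of three independent experiments.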

[5] = biological target: Dihydropyridine-sensitive L-type Ca2+ channel (Rattus norvegicus, UniProt P22002+P27732+Q02485); assay: Inhibition of [3H]nitrendipine binding to Dihydropyridine-sensitive L-type [Ca2+] channel in rat cerebral cortex at 10 uM; type: tissue-based; conditions: probe [3H]nitrendipine
How it was run: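 Rat cerebral cortex membranes as source of dihydropyridine-sensitive L-type Ca2+ channels; [3H]nitrendipine, 25 °C for 90 min, pH 7.4 Tris-HCl/NaCl/EDTA; 1 μM nifedipine for nonspecific binding. Percent inhibition at the single compound concentration given in each line; filtration, scintillation counting.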

[6] = biological target: Voltage-gated L-type calcium channel (Rattus norvegicus, UniProt P22002+Q02485+P27732); assay: Inhibition of [3H]nitrendipine binding to phenylalkylamine-sensitive [Ca2+] L-type channels in rat cerebral cortex; type: tissue-based
Histamine H1 receptor = Histamine H1 receptor (Cavia porcellus, UniProt P31389); assay: Binding affinity towards histamine H1 receptor was determined in guinea pig brain using [3H]pyrilamine as radioligand
Chain of Histamine H1 receptor (P31389 whole entry): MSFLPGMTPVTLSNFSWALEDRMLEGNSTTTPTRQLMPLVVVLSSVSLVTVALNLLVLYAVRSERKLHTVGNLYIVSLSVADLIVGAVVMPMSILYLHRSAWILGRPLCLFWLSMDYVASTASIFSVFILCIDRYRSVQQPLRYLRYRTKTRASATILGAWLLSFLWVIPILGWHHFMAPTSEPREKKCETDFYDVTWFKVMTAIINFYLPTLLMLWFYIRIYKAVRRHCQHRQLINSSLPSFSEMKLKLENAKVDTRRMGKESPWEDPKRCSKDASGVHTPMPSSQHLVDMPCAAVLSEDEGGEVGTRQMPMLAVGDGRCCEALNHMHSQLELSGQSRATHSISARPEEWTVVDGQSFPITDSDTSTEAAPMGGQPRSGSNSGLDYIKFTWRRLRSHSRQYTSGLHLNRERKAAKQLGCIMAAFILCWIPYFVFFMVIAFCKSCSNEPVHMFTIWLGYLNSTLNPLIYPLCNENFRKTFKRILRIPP
How it was run: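 Guinea pig brain membranes as source of central H1 receptors; [3H]pyrilamine, 25 °C for 60 min in 50 mM Tris-HCl, 150 mM NaCl, 5 mM EDTA, pH 7.4; nonspecific binding with 1 μM pyrilamine. Filtration, scintillation counting. Ki by Cheng–Prusoff from fitted IC50, mean ± SEM of three experiments.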

CCOc1ccccc1OCCN[C@H](C)Cc1ccc(OC)c(S(N)(=O)=O)c1 [TAMSULOSIN]
Ki [1]: 944 nM
Ki [2]: 0.79 nM

CC(C)Oc1ccccc1N1CCN(C[C@@H](O)CNC(=O)c2ccc3c(c2)C(=O)N(c2ccc(N(C)C)cc2)C3=O)CC1
Ki [3]: 773 nM
Ki [4]: 15 nM
inhibition at 10 µM [5]: 53%
Ki [6]: 760 nM
Ki (Histamine H1 receptor): 38 nM
